Columns and labels:
Assay type in all cases: toxicity, cell-based
Fibroblast = test: Multiplex assay against human fibroblast
Method in brief: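 Four dyes were applied at seeding to live cells: Hoechst33342, BioTracker Green Microtubule Cytoskeleton Dye, MitoTracker Red and Annexin V Alexa Fluor 680. Imaging after compound addition used a CQ1 microscope at 37°C and 5% CO2. CellPathfinder machine-learning gating then sorted cells into Hoechst high-intensity objects or normal cells, normal cells into healthy, pyknosed or fragmented nuclei, and pyknosed cells into mitotic or apoptotic, with tubulin, mitochondrial-mass and membrane-permeability phenotypes given as per cents of healthy-nucleus cells.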

HEK-293T = test: Incucyte cell viability with HEK293T; conditions: human, 10 µM, compound concentration 10 uM; note: filed as whole numbers so only -1 and 0 and 1 occur
U2OS = test: Incucyte cell viability with U2OS; conditions: human, 10 µM, compound concentration 10 uM; note: filed as whole numbers so only -1 and 0 and 1 occur
[1] = 12 h, 1 µM, compound concentration 1 uM, replicate 1
[2] = 12 h, 1 µM, compound concentration 1 uM, replicate 2
[3] = 12 h, 10 µM, compound concentration 10 uM, replicate 1
[4] = 12 h, 10 µM, compound concentration 10 uM, replicate 2
[5] = 24 h, 1 µM, compound concentration 1 uM, replicate 1
[6] = 24 h, 1 µM, compound concentration 1 uM, replicate 2
[7] = 24 h, 10 µM, compound concentration 10 uM, replicate 1
[8] = 24 h, 10 µM, compound concentration 10 uM, replicate 2
[9] = 48 h, 1 µM, compound concentration 1 uM, replicate 1
[10] = 48 h, 1 µM, compound concentration 1 uM, replicate 2
[11] = 48 h, 10 µM, compound concentration 10 uM, replicate 1
[12] = 48 h, 10 µM, compound concentration 10 uM, replicate 2
[13] = 0 h, replicate number 1, timepoint 0 hours

CNc1oc(-c2cccc3ccccc23)nc1C#N
Population Apoptotic (%) (Fibroblast; [1]): 75% | Population Fragmented Nuclei (%) (Fibroblast; [1]): 65% | Population Healthy Nuclei (%) (Fibroblast; [1]): 23% | Population Hoechst High Intensity Objects (%) (Fibroblast; [1]): 70% | Population Membrane Permeable-Phenotype (%) (Fibroblast; [1]): 25% | Population Mitochondria Different-Phenotype (%) (Fibroblast; [1]): 0% | Population Mitotic Cells (%) (Fibroblast; [1]): 25% | Population Normal (%) (Fibroblast; [1]): 29% | Population Pyknosed Nuclei (%) (Fibroblast; [1]): 10% | Population Tubulin-Different-Phenotype (%) (Fibroblast; [1]): 14% | Total Cell Count (Fibroblast; [1]): 381 | Population Apoptotic (%) (Fibroblast; [2]): 0% | Population Fragmented Nuclei (%) (Fibroblast; [2]): 29% | Population Healthy Nuclei (%) (Fibroblast; [2]): 67% | Population Hoechst High Intensity Objects (%) (Fibroblast; [2]): 15% | Population Membrane Permeable-Phenotype (%) (Fibroblast; [2]): 3% | Population Mitochondria Different-Phenotype (%) (Fibroblast; [2]): 11% | Population Mitotic Cells (%) (Fibroblast; [2]): 100% | Population Normal (%) (Fibroblast; [2]): 84% | Population Pyknosed Nuclei (%) (Fibroblast; [2]): 2% | Population Tubulin-Different-Phenotype (%) (Fibroblast; [2]): 7% | Total Cell Count (Fibroblast; [2]): 100 | Population Apoptotic (%) (Fibroblast; [3]): 92% | Population Fragmented Nuclei (%) (Fibroblast; [3]): 41% | Population Healthy Nuclei (%) (Fibroblast; [3]): 23% | Population Hoechst High Intensity Objects (%) (Fibroblast; [3]): 64% | Population Membrane Permeable-Phenotype (%) (Fibroblast; [3]): 0% | Population Mitochondria Different-Phenotype (%) (Fibroblast; [3]): 0% | Population Mitotic Cells (%) (Fibroblast; [3]): 7% | Population Normal (%) (Fibroblast; [3]): 35% | Population Pyknosed Nuclei (%) (Fibroblast; [3]): 35% | Population Tubulin-Different-Phenotype (%) (Fibroblast; [3]): 0% | Total Cell Count (Fibroblast; [3]): 3193 | Population Apoptotic (%) (Fibroblast; [4]): 80% | Population Fragmented Nuclei (%) (Fibroblast; [4]): 55% | Population Healthy Nuclei (%) (Fibroblast; [4]): 16% | Population Hoechst High Intensity Objects (%) (Fibroblast; [4]): 46% | Population Membrane Permeable-Phenotype (%) (Fibroblast; [4]): 1% | Population Mitochondria Different-Phenotype (%) (Fibroblast; [4]): 3% | Population Mitotic Cells (%) (Fibroblast; [4]): 19% | Population Normal (%) (Fibroblast; [4]): 53% | Population Pyknosed Nuclei (%) (Fibroblast; [4]): 28% | Population Tubulin-Different-Phenotype (%) (Fibroblast; [4]): 24% | Total Cell Count (Fibroblast; [4]): 92 | Population Apoptotic (%) (Fibroblast; [5]): 33% | Population Fragmented Nuclei (%) (Fibroblast; [5]): 66% | Population Healthy Nuclei (%) (Fibroblast; [5]): 27% | Population Hoechst High Intensity Objects (%) (Fibroblast; [5]): 70% | Population Membrane Permeable-Phenotype (%) (Fibroblast; [5]): 6% | Population Mitochondria Different-Phenotype (%) (Fibroblast; [5]): 0% | Population Mitotic Cells (%) (Fibroblast; [5]): 66% | Population Normal (%) (Fibroblast; [5]): 29% | Population Pyknosed Nuclei (%) (Fibroblast; [5]): 5% | Population Tubulin-Different-Phenotype (%) (Fibroblast; [5]): 3% | Total Cell Count (Fibroblast; [5]): 391 | Population Apoptotic (%) (Fibroblast; [6]): 25% | Population Fragmented Nuclei (%) (Fibroblast; [6]): 28% | Population Healthy Nuclei (%) (Fibroblast; [6]): 67% | Population Hoechst High Intensity Objects (%) (Fibroblast; [6]): 6% | Population Membrane Permeable-Phenotype (%) (Fibroblast; [6]): 1% | Population Mitochondria Different-Phenotype (%) (Fibroblast; [6]): 10% | Population Mitotic Cells (%) (Fibroblast; [6]): 75% | Population Normal (%) (Fibroblast; [6]): 93% | Population Pyknosed Nuclei (%) (Fibroblast; [6]): 3% | Population Tubulin-Different-Phenotype (%) (Fibroblast; [6]): 21% | Total Cell Count (Fibroblast; [6]): 113 | Population Apoptotic (%) (Fibroblast; [7]): 93% | Population Fragmented Nuclei (%) (Fibroblast; [7]): 44% | Population Healthy Nuclei (%) (Fibroblast; [7]): 24% | Population Hoechst High Intensity Objects (%) (Fibroblast; [7]): 66% | Population Membrane Permeable-Phenotype (%) (Fibroblast; [7]): 1% | Population Mitochondria Different-Phenotype (%) (Fibroblast; [7]): 0% | Population Mitotic Cells (%) (Fibroblast; [7]): 6% | Population Normal (%) (Fibroblast; [7]): 33% | Population Pyknosed Nuclei (%) (Fibroblast; [7]): 31% | Population Tubulin-Different-Phenotype (%) (Fibroblast; [7]): 0% | Total Cell Count (Fibroblast; [7]): 2998 | Population Apoptotic (%) (Fibroblast; [8]): 81% | Population Fragmented Nuclei (%) (Fibroblast; [8]): 57% | Population Healthy Nuclei (%) (Fibroblast; [8]): 16% | Population Hoechst High Intensity Objects (%) (Fibroblast; [8]): 44% | Population Membrane Permeable-Phenotype (%) (Fibroblast; [8]): 3% | Population Mitochondria Different-Phenotype (%) (Fibroblast; [8]): 3% | Population Mitotic Cells (%) (Fibroblast; [8]): 18% | Population Normal (%) (Fibroblast; [8]): 55% | Population Pyknosed Nuclei (%) (Fibroblast; [8]): 25% | Population Tubulin-Different-Phenotype (%) (Fibroblast; [8]): 26% | Total Cell Count (Fibroblast; [8]): 116 | Population Apoptotic (%) (Fibroblast; [9]): 40% | Population Fragmented Nuclei (%) (Fibroblast; [9]): 71% | Population Healthy Nuclei (%) (Fibroblast; [9]): 23% | Population Hoechst High Intensity Objects (%) (Fibroblast; [9]): 77% | Population Membrane Permeable-Phenotype (%) (Fibroblast; [9]): 22% | Population Mitochondria Different-Phenotype (%) (Fibroblast; [9]): 4% | Population Mitotic Cells (%) (Fibroblast; [9]): 60% | Population Normal (%) (Fibroblast; [9]): 22% | Population Pyknosed Nuclei (%) (Fibroblast; [9]): 5% | Total Cell Count (Fibroblast; [9]): 411 | Population Apoptotic (%) (Fibroblast; [10]): 80% | Population Fragmented Nuclei (%) (Fibroblast; [10]): 75% | Population Healthy Nuclei (%) (Fibroblast; [10]): 19% | Population Hoechst High Intensity Objects (%) (Fibroblast; [10]): 78% | Population Membrane Permeable-Phenotype (%) (Fibroblast; [10]): 31% | Population Mitochondria Different-Phenotype (%) (Fibroblast; [10]): 0% | Population Mitotic Cells (%) (Fibroblast; [10]): 20% | Population Normal (%) (Fibroblast; [10]): 21% | Population Pyknosed Nuclei (%) (Fibroblast; [10]): 4% | Population Tubulin-Different-Phenotype (%) (Fibroblast; [10]): 4% | Total Cell Count (Fibroblast; [10]): 519 | Population Apoptotic (%) (Fibroblast; [11]): 85% | Population Fragmented Nuclei (%) (Fibroblast; [11]): 47% | Population Healthy Nuclei (%) (Fibroblast; [11]): 22% | Population Hoechst High Intensity Objects (%) (Fibroblast; [11]): 65% | Population Membrane Permeable-Phenotype (%) (Fibroblast; [11]): 0% | Population Mitochondria Different-Phenotype (%) (Fibroblast; [11]): 0% | Population Mitotic Cells (%) (Fibroblast; [11]): 14% | Population Normal (%) (Fibroblast; [11]): 34% | Population Pyknosed Nuclei (%) (Fibroblast; [11]): 30% | Population Tubulin-Different-Phenotype (%) (Fibroblast; [11]): 0% | Total Cell Count (Fibroblast; [11]): 2643 | Population Fragmented Nuclei (%) (Fibroblast; [12]): 46% | Population Healthy Nuclei (%) (Fibroblast; [12]): 23% | Population Hoechst High Intensity Objects (%) (Fibroblast; [12]): 69% | Population Normal (%) (Fibroblast; [12]): 30% | Population Tubulin-Different-Phenotype (%) (Fibroblast; [12]): 1% | Total Cell Count (Fibroblast; [12]): 2437 | Growth Rate (HEK-293T; [13]): 0 | Growth Rate (HEK-293T; 12 h, replicate number 1, timepoint 12 hours): 1 | Growth Rate (HEK-293T; 18 h, replicate number 1, timepoint 18 hours): 1 | Growth Rate (HEK-293T; 24 h, replicate number 1, timepoint 24 hours): 1 | Growth Rate (U2OS; [13]): 0 | Growth Rate (U2OS; 18 h, replicate number 2, timepoint 18 hours): 1 | Growth Rate (U2OS; 24 h, replicate number 2, timepoint 24 hours): 1

Source: ChEMBL document CHEMBL4689842, “EUbOPEN Chemogenomics Library wave 1” (2021)
